Data reported in ChEMBL document CHEMBL1148398, “Design, synthesis, and biological evaluation of thio-containing compounds with serum HDL-cholesterol-elevating properties” (2004).

Assays:
Type in all cases: functional
Rattus norvegicus [1] = test: Percent change in total plasma cholesterol following oral administration of compound in normal chow-fed rats at 100 mg/kg/day for 4 days
How it was run: (§1)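 Chow-fed male Sprague–Dawley CD rats, 60–80 g, gavaged 100 mg/kg/day for 4 days in 1.3% Tween 80/0.25% CMC. Fasted overnight, bled 24 h after the last dose. Total cholesterol and glycerol-blanked triglycerides read enzymatically; lipoproteins by FPLC with cholesterol per fraction. % change versus control; six per group, p < 0.05.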

Rattus norvegicus [2] = test: Percent change in total plasma cholesterol in hypercholesterolemic rats dosed at 100 mg/kg/day for 8 days
Rattus norvegicus [3] = test: Percent change in high-density lipoprotein cholesterol following oral administration of compound in normal chow-fed rats at 100 mg/kg/day for 4 days; how it was run: as §1
Rattus norvegicus [4] = test: Percent change in high-density lipoprotein cholesterol in hypercholesterolemic rats dosed at 100 mg/kg/day for 8 days
Rattus norvegicus [5] = test: Percent change in low-density lipoprotein cholesterol following oral administration of compound in normal chow-fed rats at 100 mg/kg/day for 4 days; how it was run: as §1
Rattus norvegicus [6] = test: Percent change in triglycerides in hypercholesterolemic rats at a dose of 100 mg/kg/day for 8 days
Rattus norvegicus [7] = test: Percent change in very low-density lipoprotein cholesterol following oral administration of compound in normal chow-fed rats at 100 mg/kg/day for 4 days; how it was run: as §1
Rattus norvegicus [8] = test: Percent change in triglycerides following oral administration of compound in normal chow-fed rats at 100 mg/kg/day for 4 days; how it was run: as §1

Row | Compound | Change (Rattus norvegicus [1]) [%] | Change (Rattus norvegicus [2]) [%] | Change (Rattus norvegicus [3]) [%] | Change (Rattus norvegicus [4]) [%] | Change (Rattus norvegicus [5]) [%] | Change (Rattus norvegicus [6]) [%] | Change (Rattus norvegicus [7]) [%] | Change (Rattus norvegicus [8]) [%]
1 | CCc1cccc(C)c1N1C(=O)CN(CC)C1=S | 52.8 | -19 | 61.9 | 112 | -6.5 | -10 | -29.2 | -8.2
2 | CCN1CC(=O)N(c2ccccc2SC)C1=S | – | 13 | – | 60 | – | -8 | – | –
3 | Cc1ccc(Cl)cc1N1C(=O)C(=O)N(C)C1=S | – | 44 | – | 196 | – | -26 | – | –
4 | CCN1C(=S)N(c2c(Cl)cccc2Cl)C(=O)C1(C)C | – | -16 | – | -18 | – | -19 | – | –
5 | CCN1C(=S)N(CC(C)C)C(=O)C1c1ccccc1 (centres undefined) | -8.4 | 7 | -3.1 | 156 | -9.3 | 92 | 33.3 | -1.6
6 | CCN1CC(=O)N(CCc2ccc(F)cc2)C1=S | – | -8.8 | – | 49 | – | -17 | – | –
7 | CN1OCC(=O)N(C(c2ccccc2)c2ccccc2)C1=S | 17.6 | 22 | 33.7 | 60 | 43.8 | 9 | -29.3 | -44.1
8 | O=C1CN(Cc2ccccc2)C(=S)N1c1c(Cl)cccc1Cl | – | 25.3 | – | -2.2 | – | -54 | – | –
9 | CN1CC(=O)N(CCc2ccc(Cl)cc2)C1=S | – | -10.2 | – | -15.5 | – | 24 | – | –
10 | Cc1ccc(CCN2C(=O)CN(C)C2=S)cc1 | – | -11 | – | -26.6 | – | 27 | – | –
11 | CCN1CC(=O)N(C2CCCCC2)C1=S | – | -7.4 | – | 5.4 | – | 28 | – | –
12 | CCN1CCC(=O)N(c2ccc(C)cc2C)C1=S | – | 27 | – | -3 | – | 2 | – | –
13 | CCc1cccc(C)c1N1C(=O)CCN(CC)C1=S | – | 52 | – | 60 | – | 2 | – | –
14 | CCN1C(=O)C(=O)N(c2ccc(F)cc2)C1=S | – | 44 | – | 23 | – | -48 | – | –
15 | CCN1C(=S)N(c2c(Cl)cccc2Cl)C(=O)C1c1ccccc1 (centres undefined) | – | 18 | – | 39 | – | 25 | – | –
16 | CN1CC(=O)N(Cc2ccccc2Cl)C1=S | – | 14 | – | 23 | – | 11 | – | –
17 | CN1CC(=O)N(CCN2CCCCC2)C1=S | – | -3.3 | – | -40 | – | 33 | – | –
18 | CCCCN1CC(=O)N(c2c(C)cccc2Cl)C1=S | – | 30 | – | 53 | – | -38 | – | –
19 | CCN1CCCC(=O)N(c2ccc(Cl)cc2C)C1=S | – | 58.8 | – | 15 | – | -15 | – | –
20 | CCN1CC(=O)N(c2cc(Cl)ccc2C)/C1=N/C#N | – | 15 | – | 17 | – | -25 | – | –
21 | CCN1C(=S)N(c2cc(Cl)ccc2C)C(=O)C1(C)C | – | 0 | – | -9 | – | 15 | – | –
22 | CCN1CC(=O)N(c2cc(Cl)ccc2C)C(=S)C1 | – | 28 | – | 10 | – | -27 | – | –
23 | CCN1CCC(=O)N(c2cc(Cl)ccc2C)C1=S | – | 53 | – | 76 | – | 44 | – | –
24 | CCN1CC(=O)N(c2cc(C)c(C)cc2C)C1=S | – | 39 | – | 112 | – | -11 | – | –
25 | CCN1C(=S)N(c2c(C)cccc2Cl)C(=O)C1(C)C | – | 16 | – | -5 | – | -22 | – | –
26 | CCN1CC(=O)N(CCc2ccccc2)C1=S | – | -14 | – | 30 | – | 6 | – | –
27 | CCN1CC(=O)N(c2ccc(F)cc2)C1=S | – | 78 | – | 59 | – | -18 | – | –
28 | Cc1ccc(Cl)cc1N1C(=O)CN(C)C1=O | – | 37 | – | -8 | – | -7 | – | –
